E-selectin induc = E-selectin induction in HUVECs, primary screen, imaging, HUVEC, immunofluorescence imaging, single point. hit rate 0.37% among 260,000. activation, % at 7.58 µM. P16581. normalized: neutral wells 0, TNF-alpha wells 100. AID 686992, 2013;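 active = mean E-selectin-positive cell signal at least 10% of the positive control, reached in at least 60% of replicates, without over 20% cell loss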
Target sequence (P16581 whole entry, looked up): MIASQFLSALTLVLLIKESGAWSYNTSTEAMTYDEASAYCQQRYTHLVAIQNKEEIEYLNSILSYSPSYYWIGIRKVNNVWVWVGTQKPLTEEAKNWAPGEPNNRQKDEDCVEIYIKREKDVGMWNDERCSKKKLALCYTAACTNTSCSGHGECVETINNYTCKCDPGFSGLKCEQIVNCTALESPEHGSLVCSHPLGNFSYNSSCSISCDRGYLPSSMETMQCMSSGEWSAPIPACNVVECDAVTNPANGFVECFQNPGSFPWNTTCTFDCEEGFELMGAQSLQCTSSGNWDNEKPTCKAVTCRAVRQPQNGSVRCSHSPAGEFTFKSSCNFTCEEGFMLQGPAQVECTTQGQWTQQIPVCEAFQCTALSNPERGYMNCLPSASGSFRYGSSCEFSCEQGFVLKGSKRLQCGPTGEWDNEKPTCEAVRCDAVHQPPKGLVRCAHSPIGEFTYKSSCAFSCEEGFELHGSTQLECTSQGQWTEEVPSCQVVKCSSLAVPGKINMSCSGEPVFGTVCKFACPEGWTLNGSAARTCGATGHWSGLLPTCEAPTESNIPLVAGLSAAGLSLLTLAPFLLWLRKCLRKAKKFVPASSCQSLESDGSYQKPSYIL
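Test system – human umbilical vein endothelial cells (HUVEC), E-selectin induction · Input – 3,000 HUVEC seeded per well · Buffer or medium – EGM-2, gelatin · Compound dosing – single-point compound dose · Detection – immunofluorescence imaging · Measure – percent E-selectin-positive cells · Controls – TNF-alpha high, DMSO low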
XiGFP reactiv = activators of inactive X chromosome reactivation, primary screen, imaging, XiGFP fibroblasts, GFP high-content imaging, set 2; activation, % at 7.58 µM; XiGFP mouse fibroblasts, % GFP-positive cells imaging, 3 d; cells co-treated with 5-aza-dC sensitizer; scaled so ellipticine positive control = 100%; hit rate 0.055% among 360,000;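 active = mean normalized replicate activation at least 10% and every replicate at or above 10%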
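Assay system – SV40-immortalized XiGFP fibroblast cells, line 68-5-11 · Buffer or medium – DMEM supplemented with 5-aza-dC as sensitizing agent · Dosing – one concentration, pinned · Benchmarks – positive control ellipticine, 6 µM final · Times – 3 days compound exposure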
C2C12 statin = suppressors of statin myotoxicity in C2C12 myotubes, primary screen, cell-based, single point, plate reader. C2C12 myotubes + simvastatin, ATP luminescence, 48 h; scaled: DMSO 0, geranylgeraniol control 100. rescue of ATP level, % at 7.49 µM. hit rate 0.78% among 330,000. AID 602340, 2012;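 active = mean ATP rescue above about 67%, or every replicate alone reaching that limit, limit read from the data, passing the limit was not always enough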;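 also: myotubes were challenged with 10 µM simvastatin during compound exposure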
FGF22 binding-1 = binders of human FGF22 protein, primary screen, FGF22 synaptogenesis inhibitor project, biophysical, thermal shift, single point | activity (Tm shift, normalised), % at 9.99 µM | hit rate 1.5% among 340,000 | recombinant FGF22 thermal shift, SYPRO orange fluorescence; percent of sucrose octasulfate shift, DMSO zero | Fibroblast growth factor 22 (Homo sapiens), Q9HCT0;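 active = mean Tm shift, scaled 0 neutral to 100 positive control, at about 1.3% or above, every replicate too, limit read from the data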
Target sequence (Q9HCT0 whole entry, looked up): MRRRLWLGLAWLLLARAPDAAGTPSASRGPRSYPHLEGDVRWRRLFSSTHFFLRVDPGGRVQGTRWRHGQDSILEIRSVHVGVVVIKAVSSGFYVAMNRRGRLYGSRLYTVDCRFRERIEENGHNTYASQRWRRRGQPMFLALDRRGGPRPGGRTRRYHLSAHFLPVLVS
DENV2 CPE = inhibitors of DENV2 cytopathic effect, primary screen, cell-based, plate reader, single concentration | DENV2-infected cells, cytopathic effect rescue | CPE inhibition, % at 9.99 µM | hit rate 1.7% among 350,000; in the data active = CPE inhibition above about 20%, passing the limit was not always enough; tested in BHK-21 cells
PglD inh = C. jejuni PglD acetyltransferase inhibitors, primary screen, biochemical, DTNB colorimetric, single point; purified PglD enzyme, DTNB colorimetric CoA detection; inhibition, % at 12.5 µM; hit rate 0.098% among 360,000; in the data active = inhibition above about 16%, passing the limit was not always enough
FGF22 binding-2 = binders of human FGF22 protein, dose response, FGF22 synaptogenesis inhibitor project, biophysical, thermal shift, cherry-pick retest. recombinant FGF22 thermal shift, SYPRO orange fluorescence. thermal shift activity, °C (ΔTm) at 38 µM. hit rate 2% among 1,000. AID 720646, 2013. shares compounds with FGF22 binding-1;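 active = fitted rise in melting shift crosses a set limit at or below the top valid dose tested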
FGF22 TSA = binders of human FGF22 protein, dose response, FGF22 synaptogenesis inhibitor project, biophysical, thermal shift, dry powder. shares compounds with FGF22 binding-1. Thermal shift assay, SYPRO orange, melting temperature shift. Tm shift (activity), % at 38 µM. 50 tested, under 10 active. AID 743017, 2013;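 active = compounds whose fitted dose curve of melting temperature shift rises past a set threshold within the tested doses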
SYPRO no-protein = compound-only thermal shift signal without protein, dose response, artefact control for FGF22 binder project, biochemical, cherry-picked samples, RT-PCR instrument. shares compounds with FGF22 binding-1. compound-only SYPRO orange thermal shift counter-screen, no protein. AC50, µM (top dose mostly 38 µM). hit rate 2% among 1,000. AID 743019, 2013;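 active = rising signal whose fitted curve reaches the 0.54 level within the top valid dose, showing a melting point, actives reach about 13 µM in these data; inactive = the rest, including activity in the opposite direction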; also: value is where the raw curve crosses a fixed level and not half-maximal
Large screens that a line does not name were inactive (follow-up assays come after a bar, where shown). In the library only some 3.3% were active in any assay of this set; here they are far more common.

O=C(c1ccc2c3c(cccc13)CC2)C1CCCN(Cc2ccncc2)C1 (configuration not stated)	none (no result: XiGFP reactiv)
O=C1C=CCCN1S(=O)(=O)/C=C/c1ccccc1	FGF22 binding-1 17.4 (no result: E-selectin induc, XiGFP reactiv, C2C12 statin, PglD inh) | FGF22 binding-2 inactive | SYPRO no-protein inactive
CO[C@@H]1CN(C)C(=O)c2ccc(NC(=O)C3CC3)cc2OC[C@@H](C)N(CC2CCCC2)C[C@@H]1C	none
CN1CCN(C(=O)C[C@H]2C[C@H]3c4cc(NC(=O)NC5CCCC5)ccc4O[C@H]3[C@H](CO)O2)CC1	none
COc1cccc(NC(=O)Nc2ccc3c(c2)C(=O)N(C)[C@@H]2CC[C@@H](CC(=O)NCCc4ccccc4)O[C@@H]2CO3)c1	none
N#CC1=C(N)OC2=C(C(=O)CCC2)C12C(=O)N1CCCc3cccc2c31 (configuration not stated)	none (no result: E-selectin induc, XiGFP reactiv, FGF22 binding-1, DENV2 CPE)
Cc1ccc(S(=O)(=O)Oc2ccccc2)cc1	none (no result: PglD inh)
CC(C)[C@@H]1C(=O)N[C@@H](c2ccccc2)CC=CC[C@@H](C)Oc2ccccc2C(=O)N1C (mixture of isomers)	none (no result: E-selectin induc, C2C12 statin, FGF22 binding-1, DENV2 CPE, PglD inh)
CC(=O)Oc1cccc(C(=O)Nc2ccccc2C(=O)N2CCCC2)c1	none
CN1CCN(C(=O)C[C@H]2C=C[C@@H](NC(=O)c3ccc4c(c3)OCO4)[C@H](CO)O2)CC1	FGF22 binding-1 1.2 | FGF22 binding-2 inactive | SYPRO no-protein inactive
O=[N+]([O-])c1cc(CS(=O)(=O)Oc2ccc(Cl)cc2)c(O)c([N+](=O)[O-])c1	FGF22 binding-1 1.4 (no result: C2C12 statin, PglD inh) | FGF22 binding-2 inactive | SYPRO no-protein inactive
Cc1cc(C)c(N2C(=O)CC(Sc3ccccc3N)C2=O)c(C)c1 (configuration not stated)	none
O=C(C[C@H]1CC[C@@H]2[C@H](COC[C@H](O)CN2Cc2cc(F)ccc2F)O1)NCc1ccc(F)cc1	FGF22 binding-1 2.6 | FGF22 binding-2 inactive | SYPRO no-protein inactive
Cc1ccc(S(=O)(=O)N[C@@H]2C=C[C@@H](CC(=O)N3CCc4ccccc4C3)O[C@H]2CO)cc1	none
CS(=O)(=O)N1CCCCN2[C@H](CO)[C@H](c3ccc(C#Cc4ccccn4)cc3)[C@@H]2C1	FGF22 binding-1 1.5, DENV2 CPE 33.2 (no result: C2C12 statin) | FGF22 binding-2 inactive | SYPRO no-protein inactive
Cc1nc(NC(=O)C2CC2)sc1C(=O)Nc1ccccc1Cl	FGF22 binding-1 1.9 | FGF22 binding-2 inactive | SYPRO no-protein inactive
O=C(N[C@@H]1C=C[C@H](CC(=O)N2CCCCC2)O[C@@H]1CO)c1cccc(F)c1	FGF22 binding-1 1.3 | FGF22 binding-2 inactive | SYPRO no-protein inactive
COc1ccccc1CNC(=O)C[C@@H]1C[C@@H]2c3cc(NS(C)(=O)=O)ccc3O[C@@H]2[C@@H](CO)O1	none
Cc1ccc(S(=O)(=O)N2C[C@]3(O)C[C@@H]4C(=O)N(c5ccccc5)C(=O)[C@@H]4C[C@]3(OC(=O)NCC3CCCCC3)C2)cc1	FGF22 binding-1 3.2 (no result: E-selectin induc) | FGF22 binding-2 inactive | SYPRO no-protein inactive
CCc1nnc(NS(=O)(=O)c2ccc(NC(=O)c3ccc(Br)cc3)cc2)s1	FGF22 binding-1 1.6 (no result: E-selectin induc) | FGF22 binding-2 inactive | SYPRO no-protein inactive
CN1C(=O)c2cc(NC(=O)C3CCCC3)ccc2OC[C@@H]2O[C@H](CC(=O)NCCc3ccncc3)CC[C@@H]21	none (no result: C2C12 statin, FGF22 binding-1, PglD inh)
CNC[C@H]1Oc2ccc(NC(=O)Nc3ccc(OC)cc3)cc2C(=O)N([C@H](C)CO)C[C@@H]1C	FGF22 binding-1 1.4 (no result: E-selectin induc, XiGFP reactiv) | FGF22 binding-2 inactive | SYPRO no-protein inactive
O=C(NC1CC1)c1cccc(NC(=O)c2cnn(-c3ccccc3)n2)c1	FGF22 binding-1 1.4 (no result: DENV2 CPE) | FGF22 binding-2 inactive | SYPRO no-protein inactive
O=C(CC1NC(=O)NC1=O)Nc1ccc(Cl)cc1 (configuration not stated)	none (no result: E-selectin induc, XiGFP reactiv, FGF22 binding-1, DENV2 CPE)
NC(=O)c1ccsc1NC(=O)COC(=O)CCCOc1ccccc1	FGF22 binding-1 1.9 | FGF22 binding-2 inactive | SYPRO no-protein inactive
Cc1ccc(S(=O)(=O)N[C@H]2CC[C@H](CC(=O)NCc3ccc(Cl)c(Cl)c3)O[C@H]2CO)cc1	none
Cc1ccc(-c2ccc3c(c2)O[C@H](CN(C)C(=O)Nc2ccc(F)cc2)[C@@H](C)CN([C@@H](C)CO)S3(=O)=O)cc1	none
COc1cccc(NC(=O)N[C@H]2C=C[C@@H](CC(=O)N3CCN(C)CC3)O[C@H]2CO)c1	FGF22 binding-1 2.3 | FGF22 binding-2 inactive | SYPRO no-protein inactive
COc1ccc(S(=O)(=O)N(C)C[C@@H]2Oc3ccc(NC(=O)NC(C)C)cc3C(=O)N([C@@H](C)CO)C[C@H]2C)cc1	none (no result: C2C12 statin, FGF22 binding-1, DENV2 CPE, PglD inh)
C[C@@H](NC(=O)[C@H]1[C@H](CO)[C@H]2Cn3c(cccc3=O)[C@H]2N1CC1CC1)c1ccccc1	none
Cc1ccc(N(C(=O)c2csnn2)C(C(=O)NC2CCCC2)c2ccccn2)c(C)c1 (configuration not stated)	FGF22 binding-1 1.6 (no result: E-selectin induc) | FGF22 binding-2 inactive | SYPRO no-protein inactive
CN(C)CC(=O)Nc1ccc2c(c1)[C@@H]1C[C@H](CC(=O)NCc3cccnc3)O[C@H](CO)[C@@H]1O2	none
COc1ccc(CN(C)C[C@@H]2Oc3ccc(NS(=O)(=O)c4cn(C)cn4)cc3CC(=O)N([C@@H](C)CO)C[C@H]2C)cc1	none
CC(C)C#Cc1cnc2c(c1)C(=O)N([C@H](C)CO)C[C@@H](C)[C@H](CN(C)Cc1ccccc1F)O2	none
CC(C)[C@@H]1COCc2cn(nn2)CC[C@H](Cc2ccccc2)C(=O)N1	none (no result: C2C12 statin, PglD inh)
O=C(N/N=C/c1ccc(C(F)(F)F)cc1)c1ccc(O)cc1	FGF22 binding-1 2.4 | FGF22 binding-2 inactive | FGF22 TSA inactive | SYPRO no-protein inactive
O=C(COC(=O)CN1C(=O)NC2(CCCC2)C1=O)Nc1ccccc1C(F)(F)F	none
C/C=C/c1ccc([C@H]2[C@@H](CO)N(C(C)=O)C23CN(C(=O)c2ccc(F)cc2)C3)cc1	FGF22 binding-1 1.4 (no result: C2C12 statin, PglD inh) | FGF22 binding-2 inactive | SYPRO no-protein inactive
